Data published in ChEMBL document CHEMBL6078712, “Triterpenoid phthalimides as selective anti-cancer agents targeting mitochondrial apoptosis” (Eur J Med Chem, 2025).

What was measured:
[1] = Cytotoxicity against human K562-Tax cells assessed as inhibition of cell growth incubated for 72 hrs by MTS assay; type: functional, cell-based
Outline: (§1)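 MTS assay on eight human cancer lines and two non-tumour fibroblast lines. IC50 is the concentration that inhibits cell growth by 50 %. SD typically up to 15 % of the mean.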

[2] = Cytotoxicity against human BJ cells assessed as inhibition of cell growth incubated for 72 hrs by MTS assay; type: toxicity, cell-based; outline: as §1
K562 = assay: Cytotoxicity against human K562 cells assessed as inhibition of cell growth incubated for 72 hrs by MTS assay; type: functional, cell-based; settings: K562, 72 h; outline: as §1
U2OS = assay: Cytotoxicity against human U2OS cells assessed as inhibition of cell growth incubated for 72 hrs by MTS assay; type: functional, cell-based; outline: as §1
CEM-DNR = assay: Cytotoxicity against human CEM-DNR cells assessed as inhibition of cell growth incubated for 72 hrs by MTS assay; type: functional, cell-based; outline: as §1
HCT-116 = assay: Cytotoxicity against human HCT-116 cells assessed as inhibition of cell growth incubated for 72 hrs by MTS assay; type: functional, cell-based; settings: HCT-116, 72 h; outline: as §1
CCRF-CEM = assay: Cytotoxicity against human CCRF-CEM cells assessed as inhibition of cell growth incubated for 72 hrs by MTS assay; type: functional, cell-based; outline: as §1
A549 = assay: Cytotoxicity against human A549 cells assessed as inhibition of cell growth incubated for 72 hrs by MTS assay; type: functional, cell-based; settings: A549, 72 h; outline: as §1
HCT 116 TP53(-/-) = assay: Cytotoxicity against human HCT116-p53-null cells assessed as inhibition of cell growth incubated for 72 hrs by MTS assay; type: functional, cell-based; outline: as §1
[3] = Cytotoxicity against human MRC5 cells assessed as inhibition of cell growth incubated for 72 hrs by MTS assay; type: toxicity, cell-based; outline: as §1

SMILES | IC50 [1] [µM] | IC50 at 72 h [2] [µM] | IC50 (K562) [µM] | IC50 (U2OS) [µM] | IC50 (CEM-DNR) [µM] | IC50 (HCT-116) [µM] | IC50 (CCRF-CEM) [µM] | IC50 (A549) [µM] | IC50 (HCT 116 TP53(-/-)) [µM] | IC50 at 72 h [3] [µM]
CC(=O)Nc1ccc(N2C(=O)c3cc([C@@H]4CC[C@]5(C(=O)O)CC[C@]6(C)[C@H](CC[C@@H]7[C@@]8(C)CC[C@H](OC(C)=O)C(C)(C)[C@@H]8CC[C@]76C)[C@@H]45)cc(-c4ccccc4)c3C2=O)cc1 | > 50 | > 50 | 27.9 | 18.8 | > 50 | 16.8 | 8.08 | 34.6 | 28.4 | 33.7
CC1(C)[C@@H](O)CC[C@]2(C)[C@H]3CC[C@@H]4[C@H]5[C@H](c6ccc7c(c6)C(=O)N(c6ccccc6)C7=O)CC[C@]5(C(=O)O)CC[C@@]4(C)[C@]3(C)CC[C@@H]12 | 14.3 | > 50 | > 50 | 24.9 | 19.9 | 31.1 | 7.93 | 34.2 | 37.8 | 31
COC(=O)c1cc([C@@H]2CC[C@]3(CO)CC[C@]4(C)[C@H](CC[C@@H]5[C@@]6(C)CC[C@H](O)C(C)(C)[C@@H]6CC[C@]54C)[C@@H]23)cc(-c2ccccc2)c1C(=O)OC | > 50 | > 50 | > 50 | > 50 | > 50 | > 50 | > 50 | > 50 | > 50 | > 50
COc1ccc(N2C(=O)c3cc([C@@H]4CC[C@]5(C(=O)O)CC[C@]6(C)[C@H](CC[C@@H]7[C@@]8(C)CC[C@H](O)C(C)(C)[C@@H]8CC[C@]76C)[C@@H]45)cc(-c4ccccc4)c3C2=O)cc1 | 27.9 | > 50 | > 50 | > 50 | > 50 | > 50 | 13.6 | > 50 | > 50 | > 50
CC(=O)O[C@H]1CC[C@]2(C)[C@H]3CC[C@@H]4[C@H]5[C@H](c6cc7c(c(-c8ccccc8)c6)C(=O)NC7=O)CC[C@]5(CO)CC[C@@]4(C)[C@]3(C)CC[C@H]2C1(C)C | > 50 | > 50 | > 50 | > 50 | > 50 | > 50 | > 50 | > 50 | > 50 | > 50
COc1ccc(N2C(=O)c3ccc([C@@H]4CC[C@]5(CO)CC[C@]6(C)[C@H](CC[C@@H]7[C@@]8(C)CC[C@H](OC(C)=O)C(C)(C)[C@@H]8CC[C@]76C)[C@@H]45)cc3C2=O)cc1 | > 50 | > 50 | > 50 | > 50 | > 50 | > 50 | > 50 | > 50 | > 50 | > 50
CC1(C)[C@@H](O)CC[C@]2(C)[C@H]3CC[C@@H]4[C@H]5[C@H](c6ccc7c(c6)C(=O)NC7=O)CC[C@]5(C(=O)O)CC[C@@]4(C)[C@]3(C)CC[C@@H]12 | 17.3 | > 50 | 35.3 | 38.5 | 20.7 | 31.1 | 26.3 | 26.6 | 34.9 | > 50
COc1ccc(N2C(=O)c3ccc([C@@H]4CC[C@]5(C(=O)O)CC[C@]6(C)[C@H](CC[C@@H]7[C@@]8(C)CC[C@H](O)C(C)(C)[C@@H]8CC[C@]76C)[C@@H]45)cc3C2=O)cc1 | 5.35 | > 50 | > 50 | 27.5 | 9.85 | > 50 | 11.1 | 28.1 | > 50 | > 50
CC1(C)[C@@H](O)CC[C@]2(C)[C@H]3CC[C@@H]4[C@H]5[C@H](c6cc7c(c(-c8ccccc8)c6)C(=O)N(c6ccc(C#N)cc6)C7=O)CC[C@]5(C(=O)O)CC[C@@]4(C)[C@]3(C)CC[C@@H]12 | > 50 | > 50 | > 50 | > 50 | > 50 | > 50 | 14.2 | > 50 | > 50 | > 50
CC1(C)[C@@H](O)CC[C@]2(C)[C@H]3CC[C@@H]4[C@H]5[C@H](c6cc(C#N)c(C#N)c(-c7ccccc7)c6)CC[C@]5(C(=O)O)CC[C@@]4(C)[C@]3(C)CC[C@@H]12 | 7 | 36.2 | 27.8 | 19.2 | 13.7 | 26 | 5.99 | 20.7 | 31.6 | 25.7
CC1(C)[C@@H](O)CC[C@]2(C)[C@H]3CC[C@@H]4[C@H]5[C@H](c6ccc7c(c6)C(=O)N(c6ccc(C#N)cc6)C7=O)CC[C@]5(C(=O)O)CC[C@@]4(C)[C@]3(C)CC[C@@H]12 | 12.7 | > 50 | > 50 | > 50 | 27.3 | > 50 | 19.8 | > 50 | > 50 | > 50
CC(=O)Nc1ccc(N2C(=O)c3ccc([C@@H]4CC[C@]5(C(=O)O)CC[C@]6(C)[C@H](CC[C@@H]7[C@@]8(C)CC[C@H](OC(C)=O)C(C)(C)[C@@H]8CC[C@]76C)[C@@H]45)cc3C2=O)cc1 | 18.2 | 31.2 | 27.1 | 24.3 | 20.8 | 24.4 | 16.5 | 27.1 | 29.6 | 19.8
COC(=O)c1cc([C@@H]2CC[C@]3(C(=O)O)CC[C@]4(C)[C@H](CC[C@@H]5[C@@]6(C)CC[C@H](O)C(C)(C)[C@@H]6CC[C@]54C)[C@@H]23)cc(C)c1C(=O)OC | 7.21 | 33 | 12.1 | 19 | 6.78 | 16.3 | 14 | 10.4 | 16.1 | 32.4
Cc1cc([C@@H]2CC[C@]3(C(=O)O)CC[C@]4(C)[C@H](CC[C@@H]5[C@@]6(C)CC[C@H](O)C(C)(C)[C@@H]6CC[C@]54C)[C@@H]23)cc2c1C(=O)NC2=O | 7.2 | > 50 | > 50 | 24.8 | 8.76 | 25.9 | 7.97 | > 50 | 27.2 | 34.3
CC(=O)OC[C@]12CC[C@@H](c3cc4c(c(-c5ccccc5)c3)C(=O)NC4=O)[C@@H]1[C@H]1CC[C@@H]3[C@@]4(C)CC[C@H](OC(C)=O)C(C)(C)[C@@H]4CC[C@@]3(C)[C@]1(C)CC2 | > 50 | > 50 | > 50 | > 50 | > 50 | > 50 | > 50 | > 50 | > 50 | > 50
CC(=O)O[C@H]1CC[C@]2(C)[C@H]3CC[C@@H]4[C@H]5[C@H](c6ccc7c(c6)C(=O)N(c6cc[nH]n6)C7=O)CC[C@]5(C(=O)O)CC[C@@]4(C)[C@]3(C)CC[C@H]2C1(C)C | 21.1 | 30 | 29.4 | 26.2 | 25.4 | 24 | 18.7 | 27.1 | 30.1 | 28.3
CC(=O)O[C@H]1CC[C@]2(C)[C@H]3CC[C@@H]4[C@H]5[C@H](c6ccc7c(c6)C(=O)NC7=O)CC[C@]5(CO)CC[C@@]4(C)[C@]3(C)CC[C@H]2C1(C)C | 7.43 | > 50 | 36 | 34.5 | 9.21 | 19.7 | 14 | > 50 | 21.8 | 28.5
CC1(C)[C@@H](O)CC[C@]2(C)[C@H]3CC[C@@H]4[C@H]5[C@H](c6ccc(C(=O)O)c(C(=O)O)c6)CC[C@]5(C(=O)O)CC[C@@]4(C)[C@]3(C)CC[C@@H]12 | > 50 | > 50 | > 50 | > 50 | > 50 | > 50 | > 50 | > 50 | > 50 | > 50
CC1(C)[C@@H](O)CC[C@]2(C)[C@H]3CC[C@@H]4[C@H]5[C@H](c6cc7c(c(-c8ccccc8)c6)C(=O)NC7=O)CC[C@]5(C(=O)O)CC[C@@]4(C)[C@]3(C)CC[C@@H]12 | 10.4 | 34.5 | 7.58 | 9.82 | 9.65 | 7.22 | 7.18 | 6.39 | 7.43 | 32.4
